Experimental data as given in ChEMBL document CHEMBL1124171, “Ergolines as selective 5-HT1 agonists” (J Med Chem, 1988).

How the values were obtained:
[1] = target: Serotonin 1 (5-HT1) receptor (Rattus norvegicus, UniProt P28564+P30940+P19327+P28565); test: Binding affinity towards 5-hydroxytryptamine 1 receptor using [3H]5-HT as a radioligand from rat frontal cortex homogenates; format: tissue-based
[2] = target: Serotonin 2 (5-HT2) receptor (Rattus norvegicus, UniProt P30994+P08909+P14842); test: Binding affinity at 5-hydroxytryptamine 2 receptor from rat frontal cortex homogenates by [3H]-spiperone displacement.; format: tissue-based
Rattus norvegicus [3] = test: Effect on serum corticosterone in serum of rats after sc administration (1 mg/kg dose) (experiment 1); format: functional, organism-based
Procedure, shortened: (§1)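 Male Wistar rats (~150 g) housed at 24 °C with lights 7 a.m.–7 p.m. Compound in dilute HCl given sc 1 h before decapitation. Serum corticosterone measured spectrofluorometrically, μg/100 mL. Five rats per group, mean ± SE. Significance set at P < 0.05 versus the vehicle control.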

Rattus norvegicus [4] = test: Decreased accumulation of 5-hydroxytryptophan after decarboxylase inhibition in the hypothalamus of rat at a dose 0.1mg/Kg, sc; format: functional, organism-based
Procedure, shortened: (§2)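 Male Wistar rats (~150 g) got drug sc in dilute HCl. NSD 1015 (100 mg/kg, ip) was given 30 min after drug and 30 min before decapitation. Hypothalamic 5-HTP was measured by LC with electrochemical detection. Results are mean ± SE, five rats per treated group and six controls; significance at P < 0.01.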

Rattus norvegicus [5] = test: Effect on serotonin in rat whole brain, after sc administration (0.03 mg/kg dose) (experiment 2); format: functional, organism-based
Rattus norvegicus [6] = test: Effect on serotonin in rat whole brain, after sc administration (0.03 mg/kg dose) (experiment 1); format: functional, organism-based
Procedure, shortened: (§3)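 Drug was given sc in dilute HCl to male Wistar rats (~150 g), with decapitation 1 h later. Whole brains were frozen on dry ice and held at −15 °C. […] Results are mean ± SE, five rats/group, P < 0.05 versus vehicle control.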

Rattus norvegicus [7] = test: Effect on serotonin in rat whole brain, after sc administration (0.1 mg/kg dose) (experiment 1); format: functional, organism-based
Rattus norvegicus [8] = test: Decreased accumulation of 5-hydroxytryptophan after decarboxylase inhibition in the hypothalamus of rat at a dose 0.01mg/Kg, sc; format: functional, organism-based; procedure, shortened: as §2
Rattus norvegicus [9] = test: Effect on concentration of 5HIAA in rat brain hypothalamus after 0.3 mg/kg sc administration; format: functional, organism-based; design: dose 0.3 mg/kg
Procedure, shortened: (§4)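 Male Wistar rats (~150 g) were injected sc with drug in dilute HCl and decapitated 1 h later. Hypothalamus and striatum were dissected and frozen on dry ice. […] Results are mean ± SE, five rats/group, P < 0.05.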

Rattus norvegicus [10] = test: Effect on serotonin in rat whole brain, after sc administration (0.01 mg/kg dose) (experiment 2); format: functional, organism-based; procedure, shortened: as §3
Rattus norvegicus [11] = test: Effect on serotonin in rat whole brain, after sc administration (0 mg/kg dose) (experiment 2); format: functional, organism-based; procedure, shortened: as §3
Rattus norvegicus [12] = test: Effect on serum corticosterone in serum of rats after sc administration (0.03 mg/kg dose) (experiment 1); format: functional, organism-based; procedure, shortened: as §1
Rattus norvegicus [13] = test: Effect on serum corticosterone in serum of rats after sc administration (0.1 mg/kg dose) (experiment 1); format: functional, organism-based; procedure, shortened: as §1
Rattus norvegicus [14] = test: Effect on serum corticosterone in serum of rats after sc administration (0 mg/kg dose) (experiment 1); format: functional, organism-based; procedure, shortened: as §1
Rattus norvegicus [15] = test: Effect on 5-hydroxyindoleacetic acid in rat whole brain, after sc administration (0.03 mg/kg dose) (experiment 1); format: functional, organism-based; procedure, shortened: as §3
Rattus norvegicus [16] = test: Effect on 5-hydroxyindoleacetic acid in rat whole brain, after sc administration (0.03 mg/kg dose) (experiment 2); format: functional, organism-based; procedure, shortened: as §3
Rattus norvegicus [17] = test: Effect on 5-hydroxyindoleacetic acid in rat whole brain, after sc administration (0.1 mg/kg dose) (experiment 1); format: functional, organism-based; procedure, shortened: as §3
Rattus norvegicus [18] = test: Effect on 5-hydroxyindoleacetic acid in rat whole brain, after sc administration (0.3 mg/kg dose) (experiment 1); format: functional, organism-based; procedure, shortened: as §3
Rattus norvegicus [19] = test: Effect on 5-hydroxyindoleacetic acid in rat whole brain, after sc administration (0 mg/kg dose) (experiment 1); format: functional, organism-based; procedure, shortened: as §3
Rattus norvegicus [20] = test: Effect on 3,4- dihydroxyphenylacetic acid concentration in rat striatum, after 0.03 mg/kg sc administration; format: functional; details: route subcutaneous
Procedure, shortened: (§5)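 Male Wistar rats (~150 g) were given drug or apomorphine HCl sc and decapitated 1 h later. Striatal DOPAC and HVA were quantified by LC with electrochemical detection. Results are mean ± SE, five rats/group, P < 0.05.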

Rattus norvegicus [21] = test: Effect on homovanillic acid concentration in rat striatum, after 0.3 mg/kg sc administration; format: functional; details: route subcutaneous; procedure, shortened: as §5
Rattus norvegicus [22] = test: Minimum effective dose required to suppressing (MED) 5HIAA concentration in rat when administered sc; format: functional; details: read-out: MED
Procedure, shortened: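 Male Wistar rats (~150 g). Compound in dilute HCl given sc at graded doses 1 h before decapitation. Whole-brain 5-HIAA measured by LC with electrochemical detection; serum corticosterone measured spectrofluorometrically. Minimum effective dose is the lowest dose giving a significant difference from control (P < 0.05).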

Rattus norvegicus [23] = test: Effect of Metergoline on the elevation of serum corticosterone, after sc administration (0.1 mg/kg) No pretreatment; format: functional, organism-based
Procedure, shortened: (§6)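 Male Wistar rats (~150 g) received metergoline (3 mg/kg, ip) or no pretreatment. Drug was given sc in dilute HCl 1 h later, and rats were decapitated 1 h after that. Serum corticosterone was determined spectrofluorometrically. Results are mean ± SE, five rats/group, P < 0.05 versus the corresponding control.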

Rattus norvegicus [24] = test: Effect of Metergoline on the elevation of serum corticosterone, after sc administration (0.3 mg/kg) No pretreatment; format: functional, organism-based; procedure, shortened: as §6
Rattus norvegicus [25] = test: Effect of Metergoline on the elevation of serum corticosterone, after sc administration (0 mg/kg) Metergoline pretreament; format: functional, organism-based; procedure, shortened: as §6
Rattus norvegicus [26] = species on record: Rattus norvegicus; test: Effect of fluoxetine on the elevation of serum corticosterone at a dose 100 ug/mL, No pretreatment; format: functional, organism-based
Procedure, shortened: (§7)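 Rats got fluoxetine HCl (10 mg/kg, ip) or no pretreatment. 16 h later, drug (0.3 mg/kg, sc, dilute HCl) or p-chloroamphetamine HCl (2.5 mg/kg, ip) was given, with decapitation 1 h after. Serum corticosterone was measured spectrofluorometrically. Results are mean ± SE, five male Wistar rats/group, P < 0.05.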

Rattus norvegicus [27] = species on record: Rattus norvegicus; test: Effect of fluoxetine on the elevation of serum corticosterone, Fluoxetine pretreament; format: functional, organism-based; procedure, shortened: as §7
Rattus norvegicus [28] = species on record: Rattus norvegicus; test: Effect of […] on the elevation of serum corticosterone at a dose 100 ug/mL No pretreatment; format: functional, organism-based
Procedure, shortened: as §7, with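 “p-chlorophenylalanine (300” for “fluoxetine HCl (10”, “24” for “16”, “and rats were killed” for “with decapitation”, “rats/group.” for “rats/group, P < 0.05.”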

Rattus norvegicus [29] = species on record: Rattus norvegicus; test: Effect of […] on the elevation of serum corticosterone at a dose 100 ug/mL PCPA pretreated; format: functional, organism-based
Procedure, shortened: as §7, with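 “p-chlorophenylalanine (300” for “fluoxetine HCl (10”, “24” for “16”, “and rats were killed” for “with decapitation”, “rats/group.” for “rats/group, P < 0.05.”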

[30] = Ratio of affinity towards 5-HT1 to 5-HT2 receptor
Procedure, shortened: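 Frontal cortex from male Wistar rats (140–160 g), homogenate pellet in 0.05 M Tris with 10 μM pargyline and 4 mM Ca²⁺, 250–350 μg protein/sample. 5-HT1: 2 nM [³H]-5-HT, nonspecific with 10 μM 5-HT. […] Eleven concentrations, 0.1–10 000 nM, in duplicate. IC50 from curve fitting of specific binding.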

Rattus norvegicus [31] = test: Effect on concentration of serotonin in rat brain striatum after 0.3 mg/kg sc administration; format: functional, organism-based; design: dose 0.3 mg/kg; procedure, shortened: as §4

C[C@@H]1C=C2c3cccc4c3[C@@H](CN4)C[C@H]2N(C)C1
IC50 [1]: 17 nM | IC50 [2]: 1665 nM | Concentration (Rattus norvegicus [3]): 70.8 nM/g | Concentration (Rattus norvegicus [4]): 0.73 nM/g | Concentration (Rattus norvegicus [5]): 2.77 nM/g | Concentration (Rattus norvegicus [6]): 2.8 nM/g | Concentration (Rattus norvegicus [7]): 2.59 nM/g | Concentration (Rattus norvegicus [8]): 1.64 nM/g | Concentration (Rattus norvegicus [9]): 2.18 mg/kg | Concentration (Rattus norvegicus [10]): 2.67 nM/g | Concentration (Rattus norvegicus [11]): 2.66 nM/g | Concentration (Rattus norvegicus [12]): 6.5 nM/g | Concentration (Rattus norvegicus [13]): 33.8 nM/g | Concentration (Rattus norvegicus [14]): 4.3 nM/g | Concentration (Rattus norvegicus [15]): 1.52 nM/g | Concentration (Rattus norvegicus [16]): 1.9 nM/g | Concentration (Rattus norvegicus [17]): 1.45 nM/g | Concentration (Rattus norvegicus [18]): 1.45 nM/g | Concentration (Rattus norvegicus [19]): 1.89 nM/g | DOPAC concentration (Rattus norvegicus [20]): 3.81 nM/g | Homovanillic acid concentration (Rattus norvegicus [21]): 3.27 nM/g | minimal effective dose (Rattus norvegicus [22]): 0.03 mg/kg | Serum corticosterone (Rattus norvegicus [23]): 33.8 µg/mL | Serum corticosterone (Rattus norvegicus [24]): 46.6 µg/mL | Serum corticosterone (Rattus norvegicus [25]): 6.2 µg/mL | Serum corticosterone (Rattus norvegicus [26]): < 68.2 µg/mL | Serum corticosterone (Rattus norvegicus [27]): < 61.2 µg/mL | Serum corticosterone (Rattus norvegicus [28]): 47.3 µg/mL | Serum corticosterone (Rattus norvegicus [29]): 42 µg/mL | Selectivity ratio [30]: 100 | Concentration (Rattus norvegicus [31]): 1.94 mg/kg
